According to PubChem BioAssay AID504338 (NMMLSC, 2011):
Values without a mark were called inactive. Active and inactive are the calls of the source.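 The calls were made as follows: active = GFP response vs DMSO above 150% with enough events counted; inconclusive = fewer than 70 events counted for a yeast strain; inactive = the rest.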

Assay: yeast TOR reporter LAP4-GFP retest – cell-based, third cherry pick, flow cytometry, confirmation (AID 504338);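 also: ratio to plate DMSO wells so 100% equals DMSO level rather than 0%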
Conditions: S. cerevisiae LAP4-GFP strain, 3 h, at 10 µM, stronger effect = higher value
In short: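 System: Saccharomyces cerevisiae strain expressing LAP4-GFP fusion protein. Quantity: cells at 0.2 OD600. Medium: synthetic complete medium. Read-out basis: median GFP fluorescence as percent of plate DMSO-well average. Signal: high-throughput flow cytometry of GFP, single-cell scatter gate. Schedule: 3 h treatment, 30 °C. Dosing: single compound dose, 10 µM final.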
For CCc1sc(C(=O)Nc2nc(-c3ccccn3)cs2)cc1C, the GFP response vs DMSO was 189% (active).
Work on COc1ccccc1Nc1nc(NCCC(C)C)nc(N)c1[N+](=O)[O-] yielded a GFP response vs DMSO of 100%.
CN1CCN(C(=O)c2cc(COc3ccc(F)cc3Cl)on2)CC1c1ccccc1 (stereo unspecified) gave a GFP response vs DMSO of 103%.
Work on COc1ccccc1OCc1cc(C(=O)N2CCN(C)C(c3ccccc3)C2)no1 (stereo unspecified) yielded a GFP response vs DMSO of 106%.
For Cc1ccc2c(C)ccc(O)c2n1, the GFP response vs DMSO was 101%.
For Oc1c(I)cc(Cl)c2cccnc12, the GFP response vs DMSO was 192% (active).
For C/C(=N\NC(=O)c1cccc2ccccc12)c1cccnc1, the GFP response vs DMSO was 104%.
In the case of Nc1c(C(=O)O)ccc2c1C(=O)c1ccccc1C2=O, the GFP response vs DMSO is reported as 115%.
O=C1c2ccccc2C(=O)c2c1cccc2N(CCO)CCO gave a GFP response vs DMSO of 100%.
Molecule CCc1c(C)nc2c(OC)cccc2c1Cl has a GFP response vs DMSO of 104%.
For COc1ccc(OC)c2c(C)cc(C)nc12, the GFP response vs DMSO was 103%.
Work on OCc1ccc(O)c2ncccc12 yielded a GFP response vs DMSO of 101%.
CSc1nc(Nc2ccc(Cl)cc2)c(C#N)c(=O)[nH]1 gave a GFP response vs DMSO of 106%.
Molecule Cc1ccc(NC(=O)O/N=C2\CCCCC2c2ccc([N+](=O)[O-])cc2[N+](=O)[O-])cc1 (stereo unspecified) has a GFP response vs DMSO of 103%.
For CCC(C)Nc1nc(N)c([N+](=O)[O-])c(Nc2ccccc2OC)n1 (stereo unspecified), the GFP response vs DMSO was 97.2%.
Cc1cc(C)c(NC(=O)CC(=O)c2ccccc2)c(Cl)c1 showed a GFP response vs DMSO of 100%.
Work on Nc1cccc2c1C(=O)c1ccc(Cl)cc1C2=O yielded a GFP response vs DMSO of 100%.
CCCC(=O)Nn1cnc2c(c1=O)C1(CCCCC1)Cc1ccccc1-2 showed a GFP response vs DMSO of 103%.
COc1cccc2c(O)cc(=O)n(C)c12 gave a GFP response vs DMSO of 104%.
In the case of O=C(O)c1ccccc1-c1ccccc1C(=O)Nc1ccc(-c2nc3cc(Cl)ccc3o2)cc1, the GFP response vs DMSO is reported as 104%.
With COC1=C/C(=C/c2c(N)n3cc(C)sc3nc2=O)C=CC1=O the GFP response vs DMSO was 110%.
